ChEMBL document CHEMBL1145725, “Synthesis and antimicrobial activity of novel globomycin analogues” (2003)
In brackets after ≈: the same amount, converted by molar mass.

Key:
[1] = tested on: Serratia marcescens; experiment: Antibacterial activity against Serratia marcescens SANK 72790; type: functional
Method in brief: (§1)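 MIC by agar dilution on Nutrient Agar, following the NCCLS standard dilution method for aerobically growing bacteria.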

[2] = tested on: Escherichia coli; experiment: Antibacterial activity against Escherichia coli SANK 70569 (NIHJ JC-2); type: functional; method in brief: as §1
[3] = tested on: Klebsiella pneumoniae; experiment: Antibacterial activity against Klebsiella pneumoniae SANK 72490; type: functional; method in brief: as §1
[4] = tested on: Morganella morganii; experiment: Antibacterial activity against Morganella morganii SANK 72990; type: functional; method in brief: as §1
[5] = tested on: Proteus vulgaris; experiment: Antibacterial activity against Proteus vulgaris SANK 72890; type: functional; method in brief: as §1
[6] = tested on: Pseudomonas aeruginosa; experiment: Antibacterial activity against Pseudomonas aeruginosa SANK 73190; type: functional; method in brief: as §1
[7] = tested on: Escherichia coli; experiment: Antibacterial activity against Escherichia coli SANK 72290; type: functional; method in brief: as §1
[8] = tested on: Salmonella enteritidis; experiment: Antibacterial activity against Salmonella enteritidis SANK 72390; type: functional, Salmonella enterica subsp. enterica serovar Enteritidis; details: Salmonella enterica; method in brief: as §1
[9] = tested on: Pseudomonas aeruginosa; experiment: Antibacterial activity against Pseudomonas aeruginosa SANK 73090; type: functional; method in brief: as §1
[10] = tested on: Enterobacter cloacae; experiment: Antibacterial activity against Enterobacter cloacae 846; type: functional; method in brief: as §1
[11] = tested on: Enterobacter cloacae; experiment: Antibacterial activity against Enterobacter cloacae SANK 72690; type: functional; method in brief: as §1
[12] = tested on: Pseudomonas aeruginosa; experiment: Antibacterial activity against Pseudomonas aeruginosa SANK 3719; type: functional; method in brief: as §1
[13] = tested on: Staphylococcus aureus; experiment: Antibacterial activity against Staphylococcus aureus SANK 71890 (MRSA); type: functional; method in brief: as §1
[14] = tested on: Staphylococcus aureus; experiment: Antibacterial activity against Staphylococcus aureus SANK 70668; type: functional; method in brief: as §1
[15] = tested on: Staphylococcus aureus; experiment: Antibacterial activity against Staphylococcus aureus SANK 71790; type: functional; method in brief: as §1
[16] = tested on: Enterococcus faecalis; experiment: Antibacterial activity against Enterococcus faecalis SANK 71990; type: functional; method in brief: as §1

| SMILES | MIC [1] | MIC [2] | MIC [3] | MIC [4] | MIC [5] | MIC [6] | MIC [7] | MIC [8] | MIC [9] | MIC [10] | MIC [11] | MIC [12] | MIC [13] | MIC [14] | MIC [15] | MIC [16] |
| --- | --- | --- | --- | --- | --- | --- | --- | --- | --- | --- | --- | --- | --- | --- | --- | --- |
| CCCCCC[C@H]1OC(=O)CNC(=O)[C@@H]([C@H](C)OC)NC(=O)[C@H](CO)NC(=O)[C@H]([C@H](C)CC)NC(=O)[C@H](CC(C)C)N(C)C(=O)[C@@H]1C | > 100 µg/mL | 25 µg/mL (≈ 37.3 µM) | 50 µg/mL (≈ 74.6 µM) | > 100 µg/mL | > 100 µg/mL | > 100 µg/mL | 25 µg/mL (≈ 37.3 µM) | 50 µg/mL (≈ 74.6 µM) | > 100 µg/mL | 12.5 µg/mL (≈ 18.7 µM) | 100 µg/mL (≈ 149 µM) | > 100 µg/mL | – | – | – | – |
| CCCCCC[C@H]1OC(=O)CNC(=O)[C@@H]([C@@H](C)O)NC(=O)[C@H](CO)NC(=O)[C@H]([C@@H](C)CC)NC(=O)[C@H](CC(C)C)N(C)C(=O)[C@@H]1C | > 100 µg/mL | > 100 µg/mL | > 100 µg/mL | > 100 µg/mL | > 100 µg/mL | > 100 µg/mL | > 100 µg/mL | > 100 µg/mL | > 100 µg/mL | > 100 µg/mL | > 100 µg/mL | > 100 µg/mL | – | – | – | – |
| CCCCCC[C@H]1OC(=O)CNC(=O)[C@@H]([C@@H](C)O)NC(=O)[C@H](CO)NC(=O)[C@H]([C@H](C)CC)NC(=O)[C@H](CC(C)C)N(C)C(=O)[C@@H]1C | > 100 µg/mL | > 100 µg/mL | > 100 µg/mL | > 100 µg/mL | > 100 µg/mL | > 100 µg/mL | > 100 µg/mL | > 100 µg/mL | > 100 µg/mL | 100 µg/mL (≈ 152 µM) | > 100 µg/mL | > 100 µg/mL | – | – | – | – |
| CCCCCCCC[C@H]1OC(=O)CNC(=O)[C@H]([C@H](C)O)NC(=O)[C@H](CO)NC(=O)[C@H]([C@H](C)CC)NC(=O)[C@H](CC(C)C)N(C)C(=O)[C@@H]1C | 12.5 µg/mL (≈ 18.3 µM) | 3.13 µg/mL (≈ 4.58 µM) | 3.13 µg/mL (≈ 4.58 µM) | > 100 µg/mL | > 100 µg/mL | > 100 µg/mL | 3.13 µg/mL (≈ 4.58 µM) | 6.25 µg/mL (≈ 9.14 µM) | > 100 µg/mL | 1.56 µg/mL (≈ 2.28 µM) | 12.5 µg/mL (≈ 18.3 µM) | > 100 µg/mL | 50 µg/mL (≈ 73.1 µM) | 50 µg/mL (≈ 73.1 µM) | 50 µg/mL (≈ 73.1 µM) | 100 µg/mL (≈ 146 µM) |
| CCCCCC[C@H]1OC(=O)CNC(=O)[C@H]([C@H](C)O)NC(=O)[C@H](CO)NC(=O)[C@H]([C@H](C)CC)NC(=O)[C@H](CC(C)C)N(C)C(=O)[C@@H]1C | 100 µg/mL (≈ 152 µM) | 12.5 µg/mL (≈ 19.1 µM) | 25 µg/mL (≈ 38.1 µM) | > 100 µg/mL | > 100 µg/mL | > 100 µg/mL | 12.5 µg/mL (≈ 19.1 µM) | 25 µg/mL (≈ 38.1 µM) | > 100 µg/mL | 6.25 µg/mL (≈ 9.53 µM) | 50 µg/mL (≈ 76.2 µM) | > 100 µg/mL | > 100 µg/mL | > 100 µg/mL | > 100 µg/mL | > 100 µg/mL |
| CCCCCC[C@H]1OC(=O)CNC(=O)[C@@H]([C@H](C)O)NC(=O)[C@H](CO)NC(=O)[C@H]([C@@H](C)CC)NC(=O)[C@H](CC(C)C)N(C)C(=O)[C@@H]1C | > 100 µg/mL | 12.5 µg/mL (≈ 19.1 µM) | 25 µg/mL (≈ 38.1 µM) | > 100 µg/mL | > 100 µg/mL | > 100 µg/mL | 12.5 µg/mL (≈ 19.1 µM) | 50 µg/mL (≈ 76.2 µM) | > 100 µg/mL | 6.25 µg/mL (≈ 9.53 µM) | 50 µg/mL (≈ 76.2 µM) | > 100 µg/mL | – | – | – | – |
| CCCCCCCCCC[C@H]1OC(=O)CNC(=O)[C@H]([C@H](C)O)NC(=O)[C@H](CO)NC(=O)[C@H]([C@H](C)CC)NC(=O)[C@H](CC(C)C)N(C)C(=O)[C@@H]1C | 3.13 µg/mL (≈ 4.4 µM) | 1.56 µg/mL (≈ 2.19 µM) | 1.56 µg/mL (≈ 2.19 µM) | > 100 µg/mL | > 100 µg/mL | > 100 µg/mL | 1.56 µg/mL (≈ 2.19 µM) | 3.13 µg/mL (≈ 4.4 µM) | > 100 µg/mL | 1.56 µg/mL (≈ 2.19 µM) | 3.13 µg/mL (≈ 4.4 µM) | > 100 µg/mL | 12.5 µg/mL (≈ 17.6 µM) | 6.25 µg/mL (≈ 8.78 µM) | 6.25 µg/mL (≈ 8.78 µM) | 12.5 µg/mL (≈ 17.6 µM) |
| CCCCCC[C@H]1OC(=O)CNC(=O)[C@H](CC)NC(=O)[C@H](CO)NC(=O)[C@H]([C@H](C)CC)NC(=O)[C@H](CC(C)C)N(C)C(=O)[C@@H]1C | > 100 µg/mL | 25 µg/mL (≈ 39.1 µM) | 50 µg/mL (≈ 78.1 µM) | > 100 µg/mL | > 100 µg/mL | > 100 µg/mL | 25 µg/mL (≈ 39.1 µM) | 100 µg/mL (≈ 156 µM) | > 100 µg/mL | 12.5 µg/mL (≈ 19.5 µM) | > 100 µg/mL | > 100 µg/mL | – | – | – | – |
| CCCCCC[C@H]1OC(=O)CNC(=O)[C@H]([C@H](C)O)NC(=O)[C@H](CO)NC(=O)[C@H]([C@H](C)CC)NC(=O)[C@H](CC(C)C)NC(=O)[C@@H]1C | > 100 µg/mL | > 100 µg/mL | > 100 µg/mL | > 100 µg/mL | > 100 µg/mL | > 100 µg/mL | > 100 µg/mL | > 100 µg/mL | > 100 µg/mL | 100 µg/mL (≈ 156 µM) | > 100 µg/mL | > 100 µg/mL | – | – | – | – |
